The source of these data is PMC5839721 (The Journal of General Physiology, 2018).

The structures appear in SMILES notation. Read-outs that look alike come from different tables or passages of the source.

The target of assay [1] is T1, human SERT (Homo sapiens, UniProt P31645). The format is cell-based. The following applies: for change of rate of peak current recovery with intracellular Na+ concentration: 0 to 140 mM intracellular Na+; for change of rate of peak current recovery with intracellular Na+ concentration / increase of rate of peak current recovery from 0 M to 140 mM intracellular Na+: extracellular Na+ 140 mM; for peak current recovery rate (monoexponential fit): fixed intracellular Na+ 140 mM, K+-free, Fig. 1 G; for kslow of peak current recovery (biexponential fit): after 30 µM substrate, ±SEM; for dependence of the recovery rates on extracellular Na+ concentration: intracellular Na+ 140 mM, extracellular Na+ 10-140 mM. In a few lines:
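GFP-tagged human SERT, tetracycline-inducible, in HEK293 cells seeded at low density 24 h before. Whole-cell voltage clamp with superfused pH 7.4 HEPES buffer. Na+ varied, osmolarity kept by NMDG chloride; intracellular Na+ 0–140 mM at 140 mM external. After 30 µM substrate, 10 µM 5-HT-evoked peak recovery fitted to mono- or biexponential rise; rates ±95% CI, kslow ±SEM; n = 4–7.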

The target in assay [2] is T1, human SERT. Briefly: [3H]MPP+ release. It is filed as cell-based. The following applies: 3 µM releaser, 100 µM ouabain; for effect of monensin on efflux of [3H]MPP+: with vs without 10 µM monensin. In a few lines: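 HEK293 cells with inducible GFP-tagged human SERT on poly-D-lysine coverslips (24 h) were preloaded with 0.1 µM [3H]MPP+ for 20 min at 37°C. Superfused with K+-free buffer containing 100 µM ouabain for 40 min, then 2-min fractions: three basal, four with 10 µM monensin or ethanol vehicle, five with 3 µM test compound, three with 1% SDS. Release given as percent [3H]MPP+ over time.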

T1 sequence (P31645 whole entry, the tested form may be a part): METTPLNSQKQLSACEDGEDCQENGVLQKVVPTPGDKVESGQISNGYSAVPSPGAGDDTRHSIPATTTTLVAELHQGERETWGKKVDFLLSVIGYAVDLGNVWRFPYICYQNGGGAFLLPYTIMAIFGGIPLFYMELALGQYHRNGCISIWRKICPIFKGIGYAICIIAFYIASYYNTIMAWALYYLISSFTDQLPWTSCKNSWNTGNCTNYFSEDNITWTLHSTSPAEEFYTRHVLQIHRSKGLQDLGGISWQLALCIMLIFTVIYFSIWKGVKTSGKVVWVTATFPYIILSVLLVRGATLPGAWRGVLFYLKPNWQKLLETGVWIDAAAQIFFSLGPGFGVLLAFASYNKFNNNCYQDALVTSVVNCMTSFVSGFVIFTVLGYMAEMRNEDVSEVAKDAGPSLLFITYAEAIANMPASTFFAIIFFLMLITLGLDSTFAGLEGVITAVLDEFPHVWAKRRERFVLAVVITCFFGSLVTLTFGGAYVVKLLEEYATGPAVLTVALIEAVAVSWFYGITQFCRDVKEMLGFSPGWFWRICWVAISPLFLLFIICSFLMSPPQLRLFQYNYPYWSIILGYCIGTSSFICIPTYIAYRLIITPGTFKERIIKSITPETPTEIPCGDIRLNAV

As for `CNC(C)Cc1ccc2ccccc2c1` (centres unmarked) [PAL-1046], the “change of rate of peak current recovery with intracellular Na+ concentration” value (“change of rate of peak current recovery” below) on human SERT [1] is “did not change with Na^+ concentration”.
`CCN[C@@H](C)Cc1ccc2ccccc2c1` [PAL-1045]: the “effect of monensin on efflux of [3H]MPP+” value on human SERT [2] is “comparable in the absence and presence of monensin”. Moreover, at human SERT [1], the “change of rate of peak current recovery” value is recorded as “decreased fourfold” and the “peak current recovery rate (monoexponential fit)” value was 0.025 ± 0.001 s⁻¹. The “dissociation rate from SERT” value at human SERT [1] (slow dissociation from the outward-facing conformation, high Na+) was about 0.025 s⁻¹.
`CC(N)Cc1ccc2ccccc2c1` (centres unmarked) [PAL-287]: the “change of rate of peak current recovery” value on human SERT [1] is on record as “did not change with Na^+ concentration”.
Turning to `CC(N)Cc1ccc(Cl)cc1` (centres unmarked) [p-chloroamphetamine, para-chloroamphetamine], at human SERT [2] (no monensin), the “release of [3H]MPP+” value was “substantially larger release of [^3H]MPP^+ than PAL-1045”. The “effect of monensin on efflux of [3H]MPP+” value at human SERT [2] is recorded as “significantly larger efflux”. The “kslow of peak current recovery (biexponential fit)” value at human SERT [1] (10 mM Na+e, 140 mM intracellular Na+) worked out at 0.35 ± 0.23 s⁻¹; on human SERT [1] (70 mM Na+e, 140 mM intracellular Na+), 0.10 ± 0.12 s⁻¹; at human SERT [1] (70 mM Na+i, 140 mM extracellular Na+), 0.50 ± 0.11 s⁻¹; at human SERT [1] (140 mM Na+e, 140 mM intracellular Na+) it was 0.49 ± 0.15 s⁻¹. Moreover, the “increase of rate of peak current recovery from 0 M to 140 mM intracellular Na+” value on human SERT [1] was about 10 fold. For the same compound, the “dependence of the recovery rates on extracellular Na+ concentration” value on human SERT [1] was “did not detect any dependence”.
As to `NCCc1c[nH]c2ccc(O)cc12` [5-HT, 5-hydroxy-tryptamine], on human SERT [1], the “increase of rate of peak current recovery from 0 M to 140 mM intracellular Na+” value is recorded as about 6.7 fold, the “peak current recovery rate (monoexponential fit)” value turned out to be 4.012 ± 0.211 s⁻¹ and the “dependence of the recovery rates on extracellular Na+ concentration” value is “did not detect any dependence”.
